Compound activity from PubChem.
Lipid droplet: inhibitors of hepatocyte lipid droplet formation, primary screen, imaging, high-throughput imaging, BODIPY stain. AML12 mouse hepatocytes, oleate lipid droplets. inhibition, % at 6.5 µM. hit rate 0.4% among 240,000. AID 1656, 2009;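 active means lipid droplet intensity inhibited by at least 50%, with more than 500 cells counted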
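Material: mouse AML12 hepatocyte cell line, fixed after treatment; Timing: compound with oleate, overnight; Technique: high-content imaging of BODIPY-stained droplets and DAPI nuclei; Probe or stimulus: oleate, 100 µM final; Dosing: compound at 6.5 µM only.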
HGIII-sPLA2 inh: human group III sPLA2 inhibitors, primary screen, biochemical, QFRET, BODIPY PC-A2 liposome substrate; inhibition, % at 12.2 µM; QFRET BODIPY PC-A2 liposome hydrolysis, fluorescence; hit rate 0.56% among 370,000; Group 3 secretory phospholipase A2 (Homo sapiens), Q9NZ20;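 active means inhibition above mean plus 3 SD of compounds lying within the high and low control bounds, cut at about 19% in these data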;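 further: 0% = median of test compound wells and 100% = no enzyme DMSO wells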
Arr AP2 block: inhibitors of beta-arrestin/AP2 binding, primary screen, biochemical, GPCR trafficking, flow cytometry; inhibition, % at 10 µM; hit rate 0.31% among 340,000; FITC-arrestin peptide / GST-AP2 beads; AP2 beta2 appendage carries R879A mutation;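 active means inhibition above a set limit, near 3 SD of compounds lacking own fluorescence, cut at about 54% in these data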;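 further: plate controls were DMSO wells for no effect and 5 µM unlabelled arrestin peptide for full effect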
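System: GST-AP2 R879A bound to glutathione beads, E. coli-expressed. Also added: 50 nM FITC-arrestin peptide. Schedule: compound with beads 12 min RT, then probe 1 h RT. Signal: bead flow cytometry, FITC channel. Read-out basis: percent response.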
M18AAP inhibitor: PfM18AAP inhibitors, malaria aminopeptidase, primary screen, biochemical, QFRET, recombinant enzyme | M18 aspartyl aminopeptidase (Plasmodium falciparum 3D7) | H-Glu-NHMec fluorogenic cleavage | inhibition, % at 7.35 µM | hit rate 1.2% among 290,000;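 active means inhibition above the campaign mean inhibition over all tested compounds plus 3 SD, cut at about 28% in these data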;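 further: 0% = plate median of test compound wells and 100% = 2 mM ZnCl2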
NRP1-CendR mod: modulators of CendR peptide binding to NRP-1, primary screen, biochemical, fluorescence polarization, uHTS; Neuropilin-1 (Homo sapiens), O14786; FAM-RPARPAR peptide binding to NRP-1; inhibition, % at 25 µM; hit rate 0.85% among 360,000;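 active means inhibition or corrected inhibition above about 18%, plus a signal ratio from 0.5 to 1.5, limit read from the data, passing the limit was not always enough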
Target sequence (O14786 whole entry, looked up): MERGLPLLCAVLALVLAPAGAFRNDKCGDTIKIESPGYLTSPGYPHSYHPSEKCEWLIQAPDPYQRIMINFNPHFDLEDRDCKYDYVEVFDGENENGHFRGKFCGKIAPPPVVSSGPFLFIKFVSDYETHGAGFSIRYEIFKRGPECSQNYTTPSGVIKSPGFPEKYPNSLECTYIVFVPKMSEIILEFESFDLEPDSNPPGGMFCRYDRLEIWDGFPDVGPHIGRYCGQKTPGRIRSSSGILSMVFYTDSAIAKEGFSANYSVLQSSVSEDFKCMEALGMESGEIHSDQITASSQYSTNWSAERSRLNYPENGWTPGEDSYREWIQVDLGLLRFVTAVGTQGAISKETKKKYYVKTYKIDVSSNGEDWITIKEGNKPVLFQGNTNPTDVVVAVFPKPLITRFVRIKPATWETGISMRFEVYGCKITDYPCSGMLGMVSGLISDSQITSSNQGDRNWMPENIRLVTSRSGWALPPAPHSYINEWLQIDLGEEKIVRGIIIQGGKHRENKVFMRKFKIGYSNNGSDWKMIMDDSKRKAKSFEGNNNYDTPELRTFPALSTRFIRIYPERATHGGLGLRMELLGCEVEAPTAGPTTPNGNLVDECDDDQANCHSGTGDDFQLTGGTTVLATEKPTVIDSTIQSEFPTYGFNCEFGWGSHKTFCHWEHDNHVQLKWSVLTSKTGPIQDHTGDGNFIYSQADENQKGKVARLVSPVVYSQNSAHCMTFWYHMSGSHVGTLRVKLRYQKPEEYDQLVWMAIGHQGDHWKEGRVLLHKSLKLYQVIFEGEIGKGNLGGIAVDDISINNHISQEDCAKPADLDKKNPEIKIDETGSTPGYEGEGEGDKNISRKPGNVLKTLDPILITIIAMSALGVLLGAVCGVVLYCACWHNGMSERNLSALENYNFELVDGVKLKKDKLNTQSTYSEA
HTR2A ag: mouse Htr2a agonists via beta-arrestin recruitment, primary screen, cell-based, luminescence | hit rate 0.66% among 360,000 | CHO-K1 mHTR2A beta-arrestin complementation; percent of 30 µM serotonin response | activation, % at 7.6 µM | 5-hydroxytryptamine receptor 2A (Mus musculus), P35363;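 active means activation above a run cutoff, the mean activation of all tested compounds plus 3 SD, cut at about 14% in these data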;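 further: 0% = plate median of compound wells and 100% = 30 µM serotonin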
Arr-AP2 CP1: inhibitors of arrestin peptide binding to AP2, confirmation, biochemical, cherry pick 1, flow cytometry beads | shares compounds with Arr AP2 block | GST-AP2 beads, FITC arrestin peptide binding; GST-fused beta2-adaptin appendage, R879A mutant | inhibition, % at 10 µM | hit rate 2% among 1,300 | AID 504908, 2011;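 active means inhibition above a set limit, roughly 3 SD of non-fluorescent compound noise, cut at about 38% in these data; inactive means inhibition at or below that limit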;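 further: loss of bead fluorescence from 50 nM FITC arrestin peptide bound to appendage; 0% = negative control wells and 100% = excess unlabelled arrestin peptide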
GST GSH counter: GST-fluorescein capture on glutathione beads, confirmation, artefact control for arrestin-AP2 inhibitor project, biochemical, cherry pick 1, flow cytometry. shares compounds with Arr AP2 block. GST-fluorescein binding to GSH beads, fluorescence, counter-screen. inhibition, % at 10 µM. hit rate 2% among 1,300. AID 588338, 2011;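 active means inhibition above 50%, about 3 SD of the inhibition seen with non-fluorescent compounds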;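 further: fluorescein maleimide labelled GST captured on 4 micron glutathione beads; higher means more loss of bead fluorescence from quenching or blocked binding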
* marks the source's active call; other numbers are inactive results. Sampled rows, rich in hits. Any-hit rate of the full collection: about 3.3%.

Results for Cn1c(N)c(C(=O)COC(=O)c2ccccc2C(F)(F)F)c(=O)n(C)c1=O ?
HGIII-sPLA2 inh: -8; Arr AP2 block: -10; NRP1-CendR mod: 6; HTR2A ag: -10; Arr-AP2 CP1: -3; GST GSH counter: -3

Results for CCOC(=O)c1cnn(-c2ccc(C(C)C)cc2)c1NC(=O)C1CCC1 ?
HGIII-sPLA2 inh: -3; Arr AP2 block: 99*; M18AAP inhibitor: 5; NRP1-CendR mod: -9; HTR2A ag: -4; Arr-AP2 CP1: -4; GST GSH counter: 0

Results for COc1ccc(OC)c2c1C(=O)C(Cl)=C(Cl)C2=O ?
Lipid droplet: 10; HGIII-sPLA2 inh: 2; Arr AP2 block: 87*; M18AAP inhibitor: 23; NRP1-CendR mod: -15; HTR2A ag: -2; Arr-AP2 CP1: 72*; GST GSH counter: 28

What do the screens show for `CC(C)(C)NC(=O)C1Cc2ccccc2CN1C(=O)Nc1ccccc1Cl` (configuration not stated)?
HGIII-sPLA2 inh: 0; Arr AP2 block: 83*; M18AAP inhibitor: 0; NRP1-CendR mod: 7; HTR2A ag: -1; Arr-AP2 CP1: 3; GST GSH counter: 0

How did Nn1c(SCC(=O)N2CCN(S(=O)(=O)c3ccccc3)CC2)nnc1-c1cccs1 do in these assays?
HGIII-sPLA2 inh: 3; Arr AP2 block: 99*; M18AAP inhibitor: -7; NRP1-CendR mod: 6; HTR2A ag: 1; Arr-AP2 CP1: -1; GST GSH counter: -12

How did CC(C)NC(=O)NC(=O)CSc1nnc(C(F)(F)F)n1C do in these assays?
Lipid droplet: 1; HGIII-sPLA2 inh: 2; Arr AP2 block: 66*; M18AAP inhibitor: -10; NRP1-CendR mod: 1; HTR2A ag: 2; Arr-AP2 CP1: -3; GST GSH counter: -7

What do the screens show for `CCOc1cccc(-c2nn3c(-c4cccc(C)c4)nnc3s2)c1`?
HGIII-sPLA2 inh: 15

What do the screens show for `Nc1cccc2c1CN(C1CCC(=O)NC1=O)C2=O` (configuration not stated)?
HGIII-sPLA2 inh: -1

How did CCc1ccc(N2CC(C(=O)OCc3csc(CC(=O)Nc4ccccc4C)n3)CC2=O)cc1 (configuration not stated) do in these assays?
HGIII-sPLA2 inh: 8; Arr AP2 block: 62*; NRP1-CendR mod: -2; HTR2A ag: 2; Arr-AP2 CP1: 16; GST GSH counter: 7

How did CCCCCOC(=O)CCN1C(=O)/C(=C2\SC(=S)N(CCC(=O)OCCCCC)C2=O)SC1=S do in these assays?
Lipid droplet: -7; HGIII-sPLA2 inh: 6; Arr AP2 block: 56*; M18AAP inhibitor: 0; NRP1-CendR mod: 7; HTR2A ag: -5; Arr-AP2 CP1: 1; GST GSH counter: -2

Results for C/C(=N\N=c1/sc2ccccc2n1C)c1ccc(N2CCOCC2)cc1 ?
Lipid droplet: 2; HGIII-sPLA2 inh: 4; Arr AP2 block: 2; M18AAP inhibitor: -4; NRP1-CendR mod: -7; HTR2A ag: -4

What do the screens show for `CC(CCc1ccccc1)NC(=O)c1ccccc1F` (configuration not stated)?
Lipid droplet: -3; HGIII-sPLA2 inh: 1; Arr AP2 block: 23; M18AAP inhibitor: 4; NRP1-CendR mod: 11; HTR2A ag: -3

What do the screens show for `CCC(C(=O)NCc1ccncc1)c1ccccc1` (configuration not stated)?
Lipid droplet: 7; HGIII-sPLA2 inh: 4; Arr AP2 block: 0; M18AAP inhibitor: 8; NRP1-CendR mod: 8; HTR2A ag: -1

What do the screens show for `CN1C(=O)C[C@@](C#N)(C(=O)NCc2ccc3c(c2)OCO3)[C@H]1c1ccccc1`?
HGIII-sPLA2 inh: 1

Results for Cc1nn(C)c(=O)c(N)c1-c1cc(-c2ccc(Cl)c(Cl)c2)n[nH]1 ?
Lipid droplet: -9; HGIII-sPLA2 inh: -3; Arr AP2 block: 12; M18AAP inhibitor: 3; NRP1-CendR mod: -9; HTR2A ag: 5

Results for C[C@H]1[C@H](NC(=O)c2ccc(Cl)cc2)CC[C@@]23CCCN2C(=O)CCC[C@@H]13 ?
HGIII-sPLA2 inh: 0

How did CC(C)CN1CCC(=O)N(CCOc2ccccc2)CC1 do in these assays?
HGIII-sPLA2 inh: -3; Arr AP2 block: 57*; M18AAP inhibitor: 5; NRP1-CendR mod: 10; HTR2A ag: 2; Arr-AP2 CP1: 9; GST GSH counter: -1

How did COc1ccc(C2(c3ccc(OC)cc3)NC(=O)N(CC(=O)Nc3ccccc3C(F)(F)F)C2=O)cc1 do in these assays?
Lipid droplet: 46; HGIII-sPLA2 inh: -20; Arr AP2 block: 14; M18AAP inhibitor: -2; NRP1-CendR mod: 3; HTR2A ag: -7

Results for Cc1ccc(SCC(=O)NNC(=O)CCS(=O)(=O)c2ccc(C)cc2)cc1 ?
HGIII-sPLA2 inh: -15; Arr AP2 block: 54*; NRP1-CendR mod: 9; HTR2A ag: 2; Arr-AP2 CP1: 2; GST GSH counter: -2

What do the screens show for `CC(=O)NCC1CCCN(c2nc3nonc3nc2N(C)Cc2ccccc2)C1` (configuration not stated)?
Lipid droplet: 3; HGIII-sPLA2 inh: 0; Arr AP2 block: 59*; M18AAP inhibitor: -8; NRP1-CendR mod: 3; HTR2A ag: 2; Arr-AP2 CP1: -17; GST GSH counter: -6

Results for CN(CCOc1ccccc1)C(=O)c1cc([N+](=O)[O-])cc([N+](=O)[O-])c1 ?
Lipid droplet: 0; HGIII-sPLA2 inh: 4; Arr AP2 block: 60*; M18AAP inhibitor: -4; NRP1-CendR mod: 6; HTR2A ag: 5; Arr-AP2 CP1: 18; GST GSH counter: 3

Results for O=C(NCC1CCN(C(=O)C(=O)c2cc3ccccc3o2)CC1)c1ccc2c(c1)OCC2 ?
HGIII-sPLA2 inh: -5
